Legend:
CCRF-CEM [1] = assay: Tested for the inhibitory activity of virus induced giant cell formation in HIV-1 infected CEM cells; assay type: functional, cell-based; conditions: Homo sapiens
CCRF-CEM [2] = assay: Tested for the inhibitory activity of virus induced giant cell formation in HIV-2 infected CEM cells; assay type: functional, cell-based; conditions: Homo sapiens
Homo sapiens [3] = species on record: Homo sapiens; assay: Inhibition of HIV-1Ba-L replication was measured after 14 days postvirus challenge by HIV-p24 ELISA at the dosage of 0.033 uM concentration in human macrophages; assay type: functional; conditions: 336 h
Summary of the method: (§1)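 Human monocyte/macrophages isolated by 5-day adherence to plastic (10^6 cells/well), >95% pure by esterase and Giemsa staining. Infected with 500 minimal infective doses/well of HIV-1/Ba-L. Compound added from 30 min before virus challenge. Virus excess removed at 48 h and medium renewed with compound. Virus production read by p24 ELISA at day 14. Data are the mean of two independent experiments.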

Homo sapiens [4] = species on record: Homo sapiens; assay: Inhibition of HIV-1Ba-L replication was measured after 14 days postvirus challenge by HIV-p24 ELISA at the dosage of 0.8 uM concentration in human macrophages; assay type: functional; conditions: 336 h; summary of the method: as §1
Homo sapiens [5] = species on record: Homo sapiens; assay: Inhibition of HIV-1Ba-L replication was measured after 14 days postvirus challenge by HIV-p24 ELISA at the dosage of 3.3 uM concentration in human macrophages; assay type: functional; conditions: 336 h; summary of the method: as §1
Homo sapiens [6] = species on record: Homo sapiens; assay: Inhibition of HIV-1Ba-L replication was measured after 14 days postvirus challenge by HIV-p24 ELISA at the dosage of 0.16 uM concentration in human macrophages; assay type: functional; conditions: 336 h; summary of the method: as §1
MT4 [7] = assay: Tested for the inhibitory activity of HIV-1 infected MT-4 cells; assay type: functional, cell-based; conditions: Homo sapiens
Summary of the method: (§2)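 MT-4 cells (5 × 10^5/mL) grown in RPMI-1640 with 10% FCS, 2 mM L-glutamine and 0.075% NaHCO3. Infected with HIV-1 or HIV-2 at 100 CCID50/mL and mixed with compound dilutions (100 to 0.006 µg/mL). After 5 days viable cells were counted by trypan blue staining. EC50 is the concentration that reduces viable-cell loss in infected cultures by 50%.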

MT4 [8] = assay: Tested for the inhibitory activity of HIV-2 infected MT-4 cells; assay type: functional, cell-based; conditions: Homo sapiens; summary of the method: as §2
MT4 [9] = assay: Tested for the cytotoxic concentration required to reduce the number of viable mock infected MT-4 cells; assay type: functional; conditions: Homo sapiens
Summary of the method: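 Mock-infected MT-4 cells (5 × 10^5/mL) in RPMI-1640 with 10% FCS were exposed to compound dilutions (100 to 0.006 µg/mL). Viable cells were counted by trypan blue at day 5; about 150-200 cells were counted in controls. CC50 is the concentration that reduces viable cell number by 50%.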

MT4 [10] = assay: Tested for the ratio between CC50 (MT-4) to EC50 (MT-4); assay type: functional, Homo sapiens
Homo sapiens [11] = species on record: Homo sapiens; assay: Inhibition of HIV-1Ba-L replication was measured after 14 days postvirus challenge by HIV-p24 ELISA at the dosage of 0.034 uM concentration in human macrophages; assay type: functional; conditions: 336 h; summary of the method: as §1
Homo sapiens [12] = species on record: Homo sapiens; assay: Inhibition of HIV-1Ba-L replication was measured after 14 days postvirus challenge by HIV-p24 ELISA at the dosage of 0.17 uM concentration in human macrophages; assay type: functional; conditions: 336 h; summary of the method: as §1
Homo sapiens [13] = species on record: Homo sapiens; assay: Inhibition of HIV-1Ba-L replication was measured after 14 days postvirus challenge by HIV-p24 ELISA at the dosage of 0.85 uM concentration in human macrophages; assay type: functional; conditions: 336 h; summary of the method: as §1
Homo sapiens [14] = species on record: Homo sapiens; assay: Inhibition of HIV-1Ba-L replication was measured after 14 days postvirus challenge by HIV-p24 ELISA at the dosage of 3.4 uM concentration in human macrophages; assay type: functional; conditions: 336 h; summary of the method: as §1

SMILES	EC50 (CCRF-CEM [1]) [µM]	EC50 (CCRF-CEM [2]) [µM]	inhibition at 0.033 µM (Homo sapiens [3]) [%]	inhibition at 0.8 µM (Homo sapiens [4]) [%]	inhibition at 3.3 µM (Homo sapiens [5]) [%]	inhibition at 0.16 µM (Homo sapiens [6]) [%]	EC50 (MT4 [7]) [µM]	EC50 (MT4 [8]) [µM]	CC50 (MT4 [9]) [µM]	Ratio (MT4 [10])	inhibition at 0.034 µM (Homo sapiens [11]) [%]	inhibition at 0.17 µM (Homo sapiens [12]) [%]	inhibition at 0.85 µM (Homo sapiens [13]) [%]	inhibition at 3.4 µM (Homo sapiens [14]) [%]
CCOC(=O)c1cn([C@@H]2O[C@H](CO[Si](C)(C)C(C)(C)C)[C@@]3(OS(=O)(=O)C=C3N)[C@H]2O[Si](C)(C)C(C)(C)C)nn1	0.54	> 165	0	98	> 99	20	0.79	≥ 165	> 165	>209				
CN(C)C(=O)c1cnnn1[C@@H]1O[C@H](CO[Si](C)(C)C(C)(C)C)[C@@]2(OS(=O)(=O)C=C2N)[C@H]1O[Si](C)(C)C(C)(C)C	0.12	> 7	0	> 99	> 99	42	0.06	> 30	20	335				
CCCc1cn([C@@H]2O[C@H](CO[Si](C)(C)C(C)(C)C)[C@@]3(OS(=O)(=O)C=C3N)[C@H]2O[Si](C)(C)C(C)(C)C)nn1	1.3	> 35					0.92	> 170	> 170	>185	0	12	42	67
CC(=O)c1cn([C@@H]2O[C@H](CO[Si](C)(C)C(C)(C)C)[C@@]3(OS(=O)(=O)C=C3N)[C@H]2O[Si](C)(C)C(C)(C)C)nn1	1.1	> 35					1.5	> 7	13	8.6				
Cc1cn([C@@H]2O[C@H](CO[Si](C)(C)C(C)(C)C)[C@@]3(OS(=O)(=O)C=C3N)[C@H]2O[Si](C)(C)C(C)(C)C)nn1	1.4	> 6.9					2.8	> 35	23	8.4				
CC(C)(C)[Si](C)(C)OC[C@H]1O[C@@H](n2cc(CCCCl)nn2)[C@H](O[Si](C)(C)C(C)(C)C)[C@]12OS(=O)(=O)C=C2N	0.66	> 33					0.58	> 170	53	91.4				
COCc1cnnn1[C@@H]1O[C@H](CO[Si](C)(C)C(C)(C)C)[C@@]2(OS(=O)(=O)C=C2N)[C@H]1O[Si](C)(C)C(C)(C)C	0.9	> 14					2.4	> 7	28	11				
CNC(=O)c1cn([C@@H]2O[C@H](CO[Si](C)(C)C(C)(C)C)[C@@]3(OS(=O)(=O)C=C3N)[C@H]2O[Si](C)(C)C(C)(C)C)nn1	1.2	> 7					0.41	> 7	12	28.8				
CC(C)(C)[Si](C)(C)OC[C@H]1O[C@@H](n2ccnn2)[C@H](O[Si](C)(C)C(C)(C)C)[C@]12OS(=O)(=O)C=C2N	3.4	> 7.5					3.8	> 7.5	15	4.1				

Source: ChEMBL document CHEMBL1127787, “1,2,3-Triazole-[2',5'-bis-O-(tert-butyldimethylsilyl)-beta-D- ribofuranosyl]-3'-spiro-5"-(4"-amino-1",2"-oxathiole 2",2"-dioxide) (TSAO) analogues: synthesis and anti-HIV-1 activity” (J Med Chem, 1994)
